ChEMBL document CHEMBL4152200, “Targeting the entrance channel of NNIBP: Discovery of diarylnicotinamide 1,4-disubstituted 1,2,3-triazoles as novel HIV-1 NNRTIs with high potency against wild-type and E138K mutant virus” (Eur J Med Chem, 2018)

Test system: TZM
Test: Cytotoxicity against human TZM-bl cells by CytoTox-Glo reagent-based assay
Assay type: cell-based
Method in brief: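 TZM-bl cells exposed to compound at various concentrations. Cytotoxicity measured by CytoTox-Glo assay.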

Structure (SMILES): Cc1cc(/C=C/C#N)cc(C)c1Nc1ccnc(Nc2ccc(C#N)cc2)n1 [RILPIVIRINE]
- CC50: > 341 µM
